Screens as filed in PubChem.
A1 inh: inhibitors of the anti-apoptotic protein A1, read as caspase activation; caspase activation, % (no concentration beside the values); AID 2462; 0.066% of 330,000 active; MEF A1-2A-BIM cells, Caspase-Glo 3/7 luminescence, 3 h; percent of clofoctol response, vehicle zero;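 active means over half of replicate activation scores above 10%, or exactly half above 10 with the replicate mean above 10; inconclusive means replicate mean below 10 yet half the replicates above 10; inactive means over half of replicates below 10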
UPR CHOP act: apoptotic UPR (CHOP) activation; AID 449763; CHO-CHOP luciferase reporter, luminescence; percent of tunicamycin response over DMSO baseline; activation, % at 10 µM; 0.34% of 330,000 active;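 active means at 10 µM dose, activation of 40% or more, normalized to positive control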;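 further: 100% = tunicamycin at 10 µg/mL and 0% = DMSO alone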
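assay system = CHO CHOP reporter cells | amount = 500 CHO-CHOP cells per well | buffer or medium = F12 with 10% FBS | incubation = 16-18 h cell attachment, then 6 h compound exposure, 37 °C | detection = luminescence read with Steady-Glo | read-out = percent activation relative to tunicamycin control | controls = tunicamycin high control, DMSO low control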
CHOP inh: inhibitors of CHOP induction in ER stress response | CHO-K1 CHOP-promoter luciferase, tunicamycin-induced, 15-18 h | inhibition, % at 10 µM | 3.8% of 220,000 active | AID 2732;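 active means compounds that reduced the stress-induced luciferase reporter signal by more than about 70% of percent inhibition, limit read from the data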;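 further: 0% = tunicamycin plus vehicle and 100% = wells without tunicamycin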
XBP1 UPR activ: activators of adaptive arm of unfolded protein response (XBP1); CHO-XBP1 luciferase reporter, IRE1-XBP1 UPR activation, luminescence; percent of tunicamycin response, DMSO as zero; activation, % at 20 µM; 0.33% of 330,000 active;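 active means versus positive control, 20 µM dose yields 30% or more activation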;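 further: 100% = tunicamycin at 10 µg/mL and 0% = DMSO only wells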
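Material: CHO-XBP1 cells stably carrying IRE1-XBP1-driven luciferase reporter / Amount: 1000 cells per well / Compound: 20 µM, 1% DMSO / Times: 6 h treatment, 37 °C / Detection: luciferase luminescence / Measure: % activation of reporter signal versus tunicamycin and DMSO controls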
* hit, by the source's call; ? = inconclusive; / = no result given. Shown is part of a subset that was picked to be rich in hits.

SMILES | A1 inh | UPR CHOP act | CHOP inh | XBP1 UPR activ
NS(=O)(=O)c1ccc(N=Nc2c(O)ccc3ccccc23)cc1 | 0 | -4 | 74* | -3
COC(=O)c1ccc(/C=C2/SC(=S)N(CCCC(=O)Nc3ccccn3)C2=O)cc1 | -2 | -7 | 77* | -5
Cc1ccccc1S(=O)(=O)Nc1ncnc2scc(-c3ccccc3)c12 | 1 | -1 | 22 | -1
CCS(=O)(=O)n1c(Cc2cccs2)nc2ccccc21 | -3 | 1 | / | -4
CN(Cc1ccccc1)c1nc2c(c(=O)[nH]c(=O)n2C)n1CCCc1ccccc1 | -1 | 1 | 46 | 3
Cc1cc(C)c(S(=O)(=O)N2CCCC(C(=O)NCc3cccnc3)C2)c(C)c1 (stereo not drawn) | 0 | 2 | / | -5
O=C(COc1ccccc1)NNC(=S)NC(=O)c1ccc(Cl)cc1Cl | -1 | 1 | -4 | -1
Nc1nonc1-n1nnc(C(=O)N/N=C/c2ccc(Br)cc2)c1CSC1=NCCS1 | 0 | 3 | -13 | -1
CC(=O)N1CCN(c2ccc(NC(=O)c3ccc([N+](=O)[O-])o3)cc2Cl)CC1 | 0 | 73* | / | -3
CN1/C(=C\C(=O)Nc2ccc(Br)cc2)C(C)(C)c2ccccc21 | 0 | 3 | 82* | 1
COc1ccc(N2C(=O)CC(c3ccc(OC(C)C)cc3)C2=O)cc1 (stereo not drawn) | -1 | -1 | 73* | -3
Cc1ccc(S(=O)(=O)N2CCCCC2)cc1NC(=O)CN1C(=O)CN(C)C1=O | 0 | -1 | 86* | -5
Cc1cccc2c(=O)c(-c3ccc4c(c3)OCO4)c(NC(=O)c3ccco3)oc12 | -2 | 0 | / | -1
Cc1ccc(N2C(=O)C3C4C=CC(CNC(=S)N5CCN(c6cccc(C)c6)C(C)C5)(O4)C3C2=O)cc1 (stereo not drawn) | 1 | 12 | 92* | 13
CCCNS(=O)(=O)c1ccc(OCC(=O)N2CCN(c3ccccc3)CC2)cc1 | -1 | 1 | 9 | 0
O=C(Nc1ccccc1)Nc1ncc([N+](=O)[O-])s1 | / | 1 | 86* | -5
CCNc1ccc(Br)cc(C(=O)/C=C/c2ccc(Cl)cc2Cl)c1=O | 0 | 10 | 76* | 0
Cc1ccc(-c2nc(CSCC(=O)NCCN3CCN(Cc4ccccc4)CC3)c(C)o2)cc1 | ? | 2 | 75* | 3
O=C/C(=C\Nc1ccc(Br)cc1)c1nc2ccccc2o1 | 0 | 2 | 74* | 1
CCCCCc1cc(=O)oc2c(C(CCN(CC)CC)c3cc(OC)c(OC)c(OC)c3)c(OC)cc(OC)c12 (stereo not drawn) | 0 | 3 | 71* | 3
Cc1cc(/C=C2\SC(=O)N(C)C2=O)c(C)n1-c1ccc(O)cc1 | -1 | 0 | / | -6
Cc1ccc([N+](=O)[O-])cc1-c1[nH]c(-c2ccc(O)c(O)c2)nc1-c1ccccc1 | 0 | 16 | 29 | 6
CCNC(=S)N/N=C/c1ccc(OCCOc2ccccc2C)cc1 | -1 | -2 | 85* | 3
CCOC(=O)C1=C(CSc2nc3ccccc3s2)NC(=O)NC1c1cc(C)ccc1C (stereo not drawn) | 0 | -1 | 75* | -2
CCCn1nc(C(=O)NNC(=O)c2ccc(OC(F)F)cc2)c2ccccc2c1=O | 0 | 0 | / | -4
SMILES | A1 inh | UPR CHOP act | CHOP inh | XBP1 UPR activ
O=C1/C(=C\c2c(NCCOCCO)nc3ccccn3c2=O)SC(=S)N1Cc1ccco1 | 9.1* | 1 | / | -1
O=c1c2cnn(-c3ccccc3)c2nnn1Cc1ccccn1 | 0 | 1 | 5 | 0
COC(=O)C1=C(CSCc2ccccc2)NC(=O)NC1c1cc(C)ccc1C (stereo not drawn) | 0 | -1 | 36 | -1
COc1ccc(S(=O)(=O)Nc2nc3n(n2)C(c2ccc(Cl)cc2)CC(=O)N3)cc1 (stereo not drawn) | 1 | 0 | -15 | 6
O=c1[nH]c(CN2CCc3ccccc3C2)nc2ccccc12 | 1 | -1 | -1 | -3
CC(=O)N1c2ccc(Cl)cc2C2C=CCC2C1c1cccc2ccccc12 (stereo not drawn) | 1 | / | 85* | /
FC(F)(F)c1ccccc1-n1ccnc1 | 0 | 0 | 5 | -2
CN(CC(=O)Nc1cccc(F)c1)C(=O)CSc1ccccc1 | 0 | 0 | / | -1
NC(=O)c1ccccc1NC(=O)CSc1cn[nH]n1 | 1 | 1 | / | 1
Cc1cc(S(=O)(=O)NC2CC(C)(C)NC(C)(C)C2)c(Cl)cc1Cl | 0 | 2 | / | -2
COc1ccccc1CN(C)CC(=O)NC(=O)NC1CCCCC1 | 1 | 2 | / | 0
Clc1ccc(-c2nnc(-c3ccccc3)o2)c(Cl)c1 | -6 | -6 | 43 | -6
